# OX1R antag-1: blocks the human orexin 1 receptor | inhibition, % at 5 µM | O43613 | 330,000 tested, 0.43% active | CHO/OX1R cells, Fluo-8 calcium fluorescence, orexin A;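 active means inhibition above its plate's threshold, mean inhibition of all tested compounds on the plate plus 3 SD, cut at about 37% in these data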;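 further: 0% = orexin A challenge wells and 100% = SB-334867-A antagonist wells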
# Target sequence (O43613 whole entry, looked up): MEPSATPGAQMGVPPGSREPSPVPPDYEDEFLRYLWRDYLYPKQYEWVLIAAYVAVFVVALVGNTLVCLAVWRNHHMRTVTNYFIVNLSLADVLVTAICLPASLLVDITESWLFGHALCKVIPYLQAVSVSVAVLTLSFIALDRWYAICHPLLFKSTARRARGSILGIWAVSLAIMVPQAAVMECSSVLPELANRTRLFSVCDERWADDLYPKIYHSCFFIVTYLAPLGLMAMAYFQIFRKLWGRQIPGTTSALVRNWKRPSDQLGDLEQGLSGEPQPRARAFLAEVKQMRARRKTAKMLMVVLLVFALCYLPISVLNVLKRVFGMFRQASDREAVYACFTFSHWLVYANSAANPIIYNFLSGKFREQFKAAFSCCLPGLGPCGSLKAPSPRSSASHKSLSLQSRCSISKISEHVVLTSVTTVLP
# TAAR1 ag: agonists of human TAAR1; Q96RJ0; CHO RD-HGA16 TAAR1, Fluo-8 calcium fluorescence; vehicle wells 0%, saturating PEA agonist 100%; activation, % at 3 µM; 360,000 tested, 0.99% active;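 active means activation above the mean activation of all test compounds in the run plus 3 SD, cut at about 38% in these data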
#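 System: CHO-derived RD-HGA16 cells with stable Gα16 and human TAAR1 / Times: 17-24 h plating, Fluo-8 75 min 37 °C, 30 min RT / Technique: calcium-sensitive Fluo-8 signal, excitation 470-495, emission 515-575 nm / Measure: % activation relative to PEA EC100 response / Benchmarks: DMSO and PEA EC100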
# TAAR1 antagonist: human TAAR1 antagonism; 360,000 tested, 1.5% active; CHO RD-HGA16 TAAR1, Fluo-8 calcium fluorescence, antagonist; inhibition, % at 3 µM; Q96RJ0;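 active means inhibition above a per-plate cutoff, the mean inhibition of test compounds on that plate plus 3 SD, cut at about 49% in these data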;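 further: 0% = DMSO plus EC80 beta-PEA response and 100% = DMSO alone without agonist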
#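 Assay system: RD-HGA16 CHO cells with stable hTAAR1 and Gα16 / Reagent: EC80 β-phenethylamine stimulus / Doses: 3 µM, single point / Timing: dye loading 75 min at 37 °C, then 30 min room temperature / Measured by: Fluo-8 intracellular calcium dye fluorescence, real-time kinetic reads / Controls: vehicle wells and EC80 agonist wells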
# GPR7 antag: human neuropeptides B/W receptor 1 antagonism. GPR7-expressing cells, fluorescence antagonist assay. inhibition, % at 4.4 µM. 290,000 tested, 1.1% active; in the data active means inhibition above about 16%, passing the limit was not always enough;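 further: cells stimulated with the agonist NPW; 0% = agonist with vehicle and 100% = vehicle without agonist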
# CHO parental Ca: counter-screen: ATP calcium response change in parental CHO cells. AID 463079. inhibition, % at 5.6 µM. parental CHO-K1, ATP-induced calcium, Fluo-8 fluorescence. 330,000 tested, 0.63% active;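 active means inhibition above that plate's mean sample inhibition plus 3 SD, cut at about 26% in these data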;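 further: 0% = ATP-challenged DMSO wells and 100% = DMSO wells without ATP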
#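 Material: parental CHO cells / Compound: single nominal dose of 5.6 µM per compound / Signal: Fluo-8 fluorescence / Replicates: singlicate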
# OX1R antag-2: blocks the human orexin 1 receptor; 330,000 tested, 1.8% active; O43613; inhibition, % at 6.6 µM; AID 485270; OX1R-expressing cells, FRET antagonist read-out; in the data active means inhibition mostly above about 38%, no sharp cut-off; inactive means mostly below about 40%;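 further: 0% = agonist challenge alone and 100% = reference antagonist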
# OX1R HTRF confirm: confirmation of human orexin 1 receptor antagonists, HTRF format; shares compounds with OX1R antag-2; OX1R-expressing cells, HTRF antagonist assay; inhibition, % at 6.6 µM; 1,800 tested, 49% active; in the data active means inhibition above about 55%;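 further: CHO cells expressing OX1R stimulated with orexin A at about EC80; 0% = agonist challenge alone and 100% = reference antagonist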
# CHO-K1 HTRF cnt: counter-screen for OX1R antagonists: effect in parental CHO-K1 cells; inhibition, % at 6.6 µM; shares compounds with OX1R antag-2; 1,800 tested, 48% active; HTRF counterscreen; in the data active means inhibition above about 17%;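 further: 0% = agonist challenge with vehicle and 100% = vehicle alone without agonist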
# The depositor's hits bear a star; nt = not tested or not shown. This is a sample that favours compounds with a hit; in the whole collection about 4.5% have one here.
SMILES,OX1R antag-1,TAAR1 ag,TAAR1 antagonist,GPR7 antag,CHO parental Ca,OX1R antag-2,OX1R HTRF confirm,CHO-K1 HTRF cnt
Cc1ccccc1N(C=O)c1ccccc1C,nt,-1,2,nt,nt,nt,nt,nt
C[C@@H]1CCCCO[C@@H](CN(C)C(=O)CCCN(C)C)[C@@H](C)CN([C@H](C)CO)C(=O)c2cc(NC(=O)CCC(F)(F)F)ccc2O1,nt,0,9,nt,nt,nt,nt,nt
COc1ccc(Cl)cc1NC(=O)NNC(=O)C(=O)Nc1ccc(F)cc1,nt,3,-15,nt,nt,nt,nt,nt
CC1=CC(C)C(=O)N(C)C(C)=C1 (stereo not drawn),nt,1,-2,nt,nt,nt,nt,nt
CNc1ccc(-c2cccc(CO)c2)cn1,nt,0,0,nt,nt,nt,nt,nt
COCCCn1c(=N)c(C(=O)NCC2CCCO2)cc2c(=O)n3ccccc3nc21 (stereo not drawn),-12,10,-2,-2,-18,93*,48,65*
COc1ccc(OC)c(N(CC(=O)NCCc2ccc(OC)c(OC)c2)S(=O)(=O)c2ccccc2)c1,-25,7,23,-10,-23,29,nt,nt
COC(=O)[C@]12CCCCC=C1N(CCC1=CCCCC1)C(=O)[C@H](CC(=O)N1CCN(C(=O)C3CC3)CC1)C2,nt,4,-4,nt,nt,nt,nt,nt
COc1cccc(CNC(=O)CN(c2ccc(C(C)C)cc2)S(=O)(=O)c2c(C)noc2C)c1,-16,-1,18,5,-29,8,nt,nt
O=C1ON=C(c2ccccc2[N+](=O)[O-])/C1=C/c1cccc([N+](=O)[O-])c1O,-8,-1,4,nt,-12,11,nt,nt
Cc1ccccc1S(=O)(=O)N1CCCc2nc(C)c(C)cc21,nt,0,-28,nt,nt,nt,nt,nt
CCN(CC(=O)Nc1ccccc1OC)C(=O)COc1ccc2ccccc2c1,14,4,4,-7,-19,97*,66*,4
Cc1c(Cl)c([N+](=O)[O-])nn1CCCC(=O)N(Cc1ccccc1)Cc1ccccc1,23,0,22,11,-16,84*,85*,4
CSc1ccc(CN2CCC(C)(Oc3ccccc3F)C2)cc1 (stereo not drawn),nt,3,-1,nt,nt,nt,nt,nt
O=C(COC(=O)CN1C(=O)C(=O)c2ccccc21)OCN1C(=O)c2ccccc2C1=O,-15,0,-8,-4,-1,84*,19,6
O=C1C2C(C(=O)N1/N=C/c1ccc([N+](=O)[O-])o1)C1C=CC2C12CC2 (stereo not drawn),-18,-2,6,4,-15,80*,47,59*
C#CCNCCS(=O)(=O)N(Cc1ccc(Br)cc1)[C@@H](CC(C)C)C(=O)O,-14,0,-22,nt,-18,3,nt,nt
Cc1cccc(-n2c3nc(=O)[nH]c(=O)c-3cc3cc([N+](=O)[O-])ccc32)c1,-6,0,-5,9,2,77*,68*,66*
Cc1ccccc1Nc1cc(C(=O)NCc2ccco2)c2ccccc2n1,7,10,30,-12,-17,83*,50,3
CCN1C(=O)[C@H]2[C@@H](c3ccc(C)cc3)N3C(=O)N(c4cccc(Cl)c4)C(=O)[C@@]3(Cc3ccc(Cl)cc3)[C@H]2C1=O,4,8,5,nt,-9,56,nt,nt
CCN1CCN(c2ccc([N+](=O)[O-])cc2S(=O)(=O)N2CCOCC2)CC1,-9,4,-25,-6,-11,145*,36,44*
O=C(CCN1C(=O)c2cccc3cccc(c23)C1=O)NCC1CCCO1 (stereo not drawn),-15,1,-9,-18,10,92*,49,40*
CC(=O)N1CCN(c2ccc([N+](=O)[O-])cc2C#N)CC1,4,8,13,-3,4,100*,38,47*
Cc1[nH]c2ccccc2c1SCC(=O)O,-9,15,-9,-7,-11,14,nt,nt
NC(=O)Cc1nc(-c2ccc([N+](=O)[O-])cc2)cs1,-15,3,4,-5,-3,78*,54,33*
SMILES,OX1R antag-1,TAAR1 ag,TAAR1 antagonist,GPR7 antag,CHO parental Ca,OX1R antag-2,OX1R HTRF confirm,CHO-K1 HTRF cnt
Cc1ccc(NC(=O)c2ccncc2)cc1[N+](=O)[O-],-1,3,-4,-1,-17,105*,32,32*
CCOc1cc(NCCN2CCOCC2)c([N+](=O)[O-])cc1OCC,-26,-4,-3,4,-7,91*,38,49*
CN(CCCC(=O)NC1CC(C)(C)NC(C)(C)C1)S(=O)(=O)c1ccc([N+](=O)[O-])cc1,-5,7,2,-3,-11,79*,45,59*
CN[C@H]1C[C@H]2c3[nH]c4c(-c5ccc6c(c5)OCO6)cccc4c3CCN2C(=O)[C@H]1[C@H](C)O,nt,5,38,nt,nt,nt,nt,nt
Cc1ccccc1C(=O)NNC(=O)c1cccc([N+](=O)[O-])c1,-3,4,-2,2,-5,44,nt,nt
CCCSc1cc(NCCOC(C)=O)c([N+](=O)[O-])c2nonc12,-7,-1,-10,8,-11,82*,39,61*
CCOC(=O)N1CCC(C(=O)NNC(=O)c2ccc(Cl)cc2Cl)CC1,-8,2,-20,0,-3,-3,nt,nt
CC(C)C[C@H]1CN([C@@H](Cc2ccc(O)cc2)CN2CCC[C@H]2CN2C(=O)C(=O)NC[C@@H]2Cc2ccc(O)cc2)C(=O)C(=O)N1CCc1ccccc1,nt,1,8,nt,nt,nt,nt,nt
CN(C(=O)CCc1cn(C)c2ccccc12)c1ccc(Oc2cccnc2)cc1,nt,-2,24,nt,nt,nt,nt,nt
O=c1c2ccccc2sn1-c1ccccc1F,nt,24,13,nt,nt,nt,nt,nt
COC(=O)N/N=C/c1ccc([N+](=O)[O-])s1,10,1,-11,-3,4,106*,44,85*
COCCCn1cnn2c(=O)c3ccccc3nc2c1=O,nt,0,-15,nt,nt,nt,nt,nt
CCCCn1c(N)c(N(CC(C)C)C(=O)CSCc2c(C)noc2C)c(=O)[nH]c1=O,-10,1,-8,nt,-7,21,nt,nt
O=[N+]([O-])c1ccc(C[n+]2ccc(Cc3ccccc3)cc2)cc1,-15,6,-1,3,-1,111*,73*,48*
CCN(CC)CCCNC1=C(Cl)C(=O)c2ccccc2C1=O,-11,0,-19,-8,-5,86*,88*,113*
COc1cccc2sc(Nc3nc(-c4ccncc4)cs3)nc12,16,0,5,9,6,82*,98*,8
COc1cccc(NC(=O)CCC(=O)Nc2ccc3nc(N4CCOCC4)cc(C)c3c2)c1,-9,8,12,1,1,19,nt,nt
COc1cccc(/C=C2/SC(=O)N(C)C2=O)c1OCc1ccc(C(=O)O)cc1,-6,5,-8,-16,-11,102*,32,35*
NC(=S)N=Nc1c(O)[nH]c2ccc(F)cc12,5,4,0,4,-2,83*,46,36*
Cc1cnc([N+](=O)[O-])n1CCOC(=O)NC(=O)c1ccccc1Cl,4,3,-6,15,5,24,nt,nt

# From PubChem BioAssay
